Series [1] addresses T1, human FATP5 (Homo sapiens, UniProt Q9Y2P5).
T1 sequence (Q9Y2P5 1-690): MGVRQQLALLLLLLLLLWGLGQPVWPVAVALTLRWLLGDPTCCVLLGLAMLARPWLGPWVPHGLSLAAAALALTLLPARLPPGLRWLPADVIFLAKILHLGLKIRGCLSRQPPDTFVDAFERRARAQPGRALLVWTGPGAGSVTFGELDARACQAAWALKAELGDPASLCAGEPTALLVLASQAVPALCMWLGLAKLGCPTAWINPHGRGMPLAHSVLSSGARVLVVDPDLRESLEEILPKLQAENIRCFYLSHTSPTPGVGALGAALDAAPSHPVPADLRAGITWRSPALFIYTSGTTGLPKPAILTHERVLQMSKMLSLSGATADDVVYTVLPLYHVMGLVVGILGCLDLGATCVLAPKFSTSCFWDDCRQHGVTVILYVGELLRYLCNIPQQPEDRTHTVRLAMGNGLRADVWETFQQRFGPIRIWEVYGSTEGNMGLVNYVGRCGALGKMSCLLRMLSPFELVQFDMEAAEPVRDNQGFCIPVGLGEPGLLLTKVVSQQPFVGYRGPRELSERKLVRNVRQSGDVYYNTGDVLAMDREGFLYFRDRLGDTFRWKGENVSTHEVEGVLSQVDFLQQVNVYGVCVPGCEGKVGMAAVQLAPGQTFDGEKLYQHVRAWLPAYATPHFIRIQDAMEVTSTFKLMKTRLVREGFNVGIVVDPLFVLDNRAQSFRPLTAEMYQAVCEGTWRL
Format: cell-based. As to conditions: for inhibition of FATP5-mediated LCFA uptake: result in words. Put shortly: (§1)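 HEK-293 cells stably expressing human FATP4, FATP2 or FATP5 were maintained in DMEM/10% FBS with 1 mg/ml G418. Cells were plated at 30,000–50,000/well overnight to 50–70% confluency. They were preincubated 30 min (5% CO2) with test compound, diluted from DMSO stock into HBSS with 20 mM HEPES, 4.5 g/L glucose and 0.1% fatty-acid-free BSA. Compound in quencher mix containing 2 μM C1-BODIPY-C12 was then added. Fluorescence (ex 488/em 515 nm, bottom read) was recorded every 2 min for 2 h, and uptake velocities were derived by linear regression.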

Series [2] concerns FATP5 and FATP2. The series can be described thus: Inhibition reversibility assay. As to conditions: 30 min treatment followed by brief washes with PBS. It is filed as cell-based, human.
Series [3] deals with human FATP2 (Homo sapiens, UniProt O14975). Format: cell-based. As to conditions: for inhibition of FATP2-mediated LCFA uptake: result in words. The essentials: as §1
The subject of series [4] is 293 cells. The series can be described thus: XTT toxicity assay, stable 293 cell lines. Format: cell-based, human. The settings on record: 48 hours. The essentials:
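Stable 293 cells in DMEM/FBS were incubated overnight in 5% CO2. The indicated test compound or DMSO control was added, and after a further 48 h viability was measured with an XTT kit per the manufacturer's instructions.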
A general note: Tetrazolium dyes change colour on reduction, which living cells bring about.

Series [5] has as its system hepatic LCFA uptake. The series can be described thus: Non-radioactive in vivo hepatic LCFA uptake assay. Also noted: species or system mouse. As to conditions: WT mice, acute injection.
For series [6], the system named is primary mouse hepatocytes from C57Bl/6 animals. The series can be described thus: Quencher based LCFA uptake assay, wild-type mouse primary hepatocytes. Format: cell-based.
Series [7] concerns hepatic TAG content. Nature of the series: 7 week bile acid supplemented high-fat diet feeding. Format: in vivo, mouse.
Series [8] deals with hsFATP4 (Homo sapiens, UniProt Q6P1M0). The series can be described thus: Quencher-based LCFA uptake assay, FATP4 expressing 293 cells. It is filed as cell-based. The settings on record: result in words. Put shortly:
as §1

For series [9], the system named is hepatic triglyceride accumulation. Nature of the series: Chronic bile acid injection during high-fat diet. As to conditions: 3.2 mg/kg s.c. daily, 47 days. It is filed as in vivo, mouse. Put shortly:
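Individually housed mice on a high-fat diet (60% calories from fat) received daily s.c. injections of test compound, 3.2 mg/kg in 20 μl DMSO, above the right hip for 47 days. Controls received DMSO vehicle. Mice were fasted 4 h and euthanised with CO2, and injection sites were checked for precipitate. Liver lysates were assayed for protein (BCA) and TAG.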

Series [10] has as its system primary human hepatocytes. Nature of the series: FACS-based LCFA uptake assay, primary human hepatocytes. The settings on record: 10 or 100 μM, viable cells. Format: cell-based. The essentials:
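Suspended primary human hepatocytes were pretreated with test compound at 10 or 100 μM in DMEM (37°C, 5% CO2, 30 min). C1-BODIPY-C12 bound to 0.1% BSA was then added to a final 2 μM for 30 min at 37°C. Uptake was stopped on ice, and cells were centrifuged at 4°C and resuspended in cold PBS. Propidium iodide was added, and mean BODIPY fluorescence of 5000 viable PI-negative cells was taken from histogram plots.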

[11] abbreviates: 0.5mg/g in high fat food, 7 weeks.

Data on ten compounds can be found in publication PMC3445775 (Hepatology (Baltimore, Md.), 2012).

Entries after “also recorded” stand apart in the source; their conditions may differ.

What is called IC50 is the concentration that gives 50% inhibition.

hsFATP4, sequence (Q6P1M0 whole entry): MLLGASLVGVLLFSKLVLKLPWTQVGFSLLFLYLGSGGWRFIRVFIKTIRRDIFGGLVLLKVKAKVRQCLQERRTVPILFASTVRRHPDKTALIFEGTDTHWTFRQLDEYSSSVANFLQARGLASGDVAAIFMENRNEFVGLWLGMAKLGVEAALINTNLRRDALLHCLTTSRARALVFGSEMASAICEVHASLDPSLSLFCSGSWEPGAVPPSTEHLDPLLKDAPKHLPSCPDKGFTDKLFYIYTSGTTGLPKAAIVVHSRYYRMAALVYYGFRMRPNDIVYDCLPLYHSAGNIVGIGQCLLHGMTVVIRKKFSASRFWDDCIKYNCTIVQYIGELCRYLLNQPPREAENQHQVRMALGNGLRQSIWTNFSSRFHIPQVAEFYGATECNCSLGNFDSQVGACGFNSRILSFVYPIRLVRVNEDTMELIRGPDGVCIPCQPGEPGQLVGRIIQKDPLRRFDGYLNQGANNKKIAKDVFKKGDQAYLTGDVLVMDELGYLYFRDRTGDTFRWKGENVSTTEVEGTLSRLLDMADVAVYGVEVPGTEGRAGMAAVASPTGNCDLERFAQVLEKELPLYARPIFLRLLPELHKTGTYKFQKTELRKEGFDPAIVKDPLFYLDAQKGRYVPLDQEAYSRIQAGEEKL

For the compound `C[C@H](CCC(=O)O)[C@H]1CC[C@H]2[C@@H]3[C@H](O)C[C@@H]4C[C@H](O)CC[C@]4(C)[C@H]3C[C@H](O)[C@]12C` [CA, cholic acid], in [1], half-maximal inhibition (IC50) was put at 31 µM and the “inhibition of FATP5-mediated LCFA uptake” value was “specifically inhibited FATP5-mediated LCFA uptake”. Also, in [2], the “Reversible Inhibition” value was “complete reversibility and Yes”.

For `COc1cc(/C=C2/SC(=S)N(c3cccc(Cl)c3)C2=O)cc(Br)c1O` [CB-2, (5E)-5-[(3-bromo-4-hydroxy-5-methoxyphenyl)methylene]-3-(3-chlorophenyl)-2-thioxothiazolidin-4-one, reference compound], in series [2], the “Reversible Inhibition” value was “Yes”. 8 µM corresponded to half-maximal inhibition in [3] (IC50).

On to `O=c1cc(-c2ccc([N+](=O)[O-])cc2)nc2c(-c3ccc(Cl)cc3)c(Cc3ccccc3)[nH]n12` [CB-5, 2-benzyl-3-(4-chlorophenyl)-5-(4-nitrophenyl)-1H-pyrazolo[5,1-b]pyrimidin-7-one, reference compound], for which the IC50 in [1] was determined as 7 µM; in series [3], 18 µM. In addition, the “Reversible Inhibition” value in series [2] was “No (tox)”. In addition, the “toxicity (XTT assay)” value in series [4] is “marked cytotoxicity”.

As for `Oc1c(C2=NCCNC(C(F)(F)F)=C2)ccc2ccccc12` [CB-6, 2-[7-(trifluoromethyl)-2,3-dihydro-1H-1,4-diazepin-5-yl]naphthalen-1-ol, reference compound], the IC50 in series [1] is 38 µM; in [3] it was 12 µM. Moreover, in [2], the “Reversible Inhibition” value was “irreversible and No”.

`C[C@H](CCC(=O)O)[C@H]1CC[C@H]2[C@@H]3[C@H](O)C[C@@H]4C[C@H](O)CC[C@]4(C)[C@H]3CC[C@]12C` [CDCA, chenodeoxycholic acid]: in series [1], half-maximal inhibition (IC50) required 10 µM and the “inhibition of FATP5-mediated LCFA uptake” value was “specifically inhibited FATP5-mediated LCFA uptake”. Also, the “Reversible Inhibition” value in [2] is “complete reversibility and Yes”.

Turning to `C[C@H](CCC(=O)O)[C@H]1CC[C@H]2[C@@H]3CC[C@@H]4C[C@H](O)CC[C@]4(C)[C@H]3CC[C@]12C` [LCA, lithocholic acid], the “inhibition of FATP5-mediated LCFA uptake” value in [1] is on record as “no inhibition”. Besides, the “effect on in vivo hepatic LCFA uptake” value in [5] is listed as “had no effect”. Also, in series [6], the “inhibition of LCFA uptake by primary mouse hepatocytes” value was “no inhibition”. Moreover, in series [7] (setting [11]), the body weight entry was “Neither DCA nor LCA feeding resulted in changes”, the “caloric output over a 36h period” value is recorded as “Neither DCA nor LCA feeding resulted in changes”, the food intake entry was “Neither DCA nor LCA feeding resulted in changes” and the respiratory rate entry is “Neither DCA nor LCA feeding resulted in changes”. In addition, the “effect on liver TAG content” value in [7] (result in words, LCA in high-fat diet model) is recorded as “had no effect”. In series [3], the “inhibition of FATP2-mediated LCFA uptake” value is “no inhibition”. Besides, in [8], the “inhibition of FATP4 LCFA uptake” value was “neither DCA, UDCA, nor LCA inhibited; also recorded: No inhibition”. Moreover, in series [9], the body weight result is reported as “nor did it affect food consumption or body weight”, the food consumption result is “nor did it affect food consumption or body weight” and the respiration result is on record as “neither triggered an increase in respiration”.

With `C[C@H](CCC(=O)NCCS(=O)(=O)O)[C@H]1CC[C@H]2[C@@H]3CC[C@@H]4C[C@H](O)CC[C@]4(C)[C@H]3C[C@H](O)[C@]12C` [TDCA, taurodeoxycholic acid], the “inhibition of FATP5-mediated LCFA uptake” value in series [1] is reported as “inhibited neither FATP2 nor FATP5”. Also, the “inhibition of FATP2-mediated LCFA uptake” value in series [3] is “inhibited neither FATP2 nor FATP5”.

With `CC(CCC[C@@H](C)[C@H]1CC[C@H]2[C@@H]3[C@H](O)C[C@@H]4C[C@H](O)CC[C@]4(C)[C@H]3C[C@H](O)[C@]12C)C(=O)O` (stereo partly drawn) [THCA, 3a,7a,12a-Trihydroxy-5β-cholestanoic acid], the “inhibition of FATP5-mediated LCFA uptake” value in [1] is listed as “weak inhibition”. For the same compound, the “inhibition of FATP2-mediated LCFA uptake” value in [3] is on record as “no inhibition”.

As to `C[C@H](CCC(=O)NCCS(=O)(=O)O)[C@H]1CC[C@H]2[C@@H]3[C@@H](O)C[C@@H]4C[C@H](O)CC[C@]4(C)[C@H]3CC[C@]12C` [TUDCA, tauroursodeoxycholic acid], in series [1], the “inhibition of FATP5-mediated LCFA uptake” value is on record as “did not inhibit”. The “inhibition of FATP2-mediated LCFA uptake” value in [3] is recorded as “did not inhibit”. Besides, in series [10], the “inhibition of LCFA uptake by primary human hepatocytes” value is reported as “but not TUDCA”.

Turning to `C[C@H](CCC(=O)O)[C@H]1CC[C@H]2[C@@H]3[C@H](O)[C@@H](O)[C@@H]4C[C@H](O)CC[C@]4(C)[C@H]3CC[C@]12C` [alpha-muricholic acid], the “inhibition of FATP5-mediated LCFA uptake” value in series [1] was “no effect on LCFA uptake”.
